{"source": "ChEMBL document CHEMBL1275519", "about": "“In vivo pharmacodynamics of ceftobiprole against multiple bacterial pathogens in murine thigh and lung infection models” (Antimicrob Agents Chemother, 2008)", "key": {"[1]": {"test": "T>MIC in Streptococcus pneumoniae MNO-418 infected CD1 neutropenic mouse at static dose of 0.238 mg/kg, sc administered every 6 hrs", "type": "functional", "conditions": "route subcutaneous", "procedure,_shortened": "(§1)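 Neutropenic mice (cyclophosphamide i.p. 150 and 100 mg/kg, 4 and 1 days pre-infection) given 0.1 ml thigh inoculum (1:10 dilution of 10^8 CFU/ml), then treated from 2 h post-infection for 24 h with s.c. ceftobiprole medocaril (0.010–160 mg/kg) at varied intervals. Thigh CFU plated from homogenates. Static dose came from a sigmoid Hill model, and T>MIC was estimated from mouse PK and MIC.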"}, "[2]": {"test": "T>MIC in Staphylococcus aureus […] infected CD1 neutropenic mouse at 2-log kill dose of 10.3 mg/kg, sc administered every 6 hrs", "type": "functional", "conditions": "route subcutaneous"}, "Streptococcus pneumoniae [3]": {"tested_on": "Streptococcus pneumoniae", "test": "Antimicrobial activity against Streptococcus pneumoniae MNO-418 by broth dilution method", "type": "functional", "procedure,_shortened": "(§2)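 Ceftobiprole MIC by broth microdilution per Clinical and Laboratory Standards Institute (formerly NCCLS) methods, using ceftobiprole standard powder.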"}, "Streptococcus pneumoniae [4]": {"tested_on": "Streptococcus pneumoniae", "test": "Antimicrobial activity against Streptococcus pneumoniae CDC 1329 by broth dilution method", "type": "functional", "procedure,_shortened": "(§3)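 Ceftobiprole MIC determined by CLSI (NCCLS) broth microdilution.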"}, "Staphylococcus aureus [5]": {"tested_on": "Staphylococcus aureus", "test": "Antimicrobial activity against Staphylococcus aureus ATCC 22923 by broth dilution method", "type": "functional", "procedure,_shortened": "as §2"}, "[6]": {"test": "T>MIC in methicillin-resistant Staphylococcus aureus WIS-1 infected CD1 neutropenic mouse at static dose of 16.1 mg/kg, sc administered every 6 hrs", "type": "functional", "conditions": "route subcutaneous"}, "[7]": {"test": "T>MIC in methicillin-resistant Staphylococcus aureus 12248 infected CD1 neutropenic mouse at 2-log kill dose of 50.5 mg/kg, sc administered every 6 hrs", "type": "functional", "conditions": "route subcutaneous"}, "[8]": {"test": "T>MIC in Streptococcus pneumoniae MNO-418 infected CD1 neutropenic mouse at 2-log kill dose of 0.624 mg/kg, sc administered every 6 hrs", "type": "functional", "conditions": "route subcutaneous"}, "[9]": {"test": "T>MIC in methicillin-resistant Staphylococcus aureus 11888 infected CD1 neutropenic mouse at 2-log kill dose of 40.2 mg/kg, sc administered every 6 hrs", "type": "functional", "conditions": "route subcutaneous"}, "[10]": {"test": "T>MIC in Staphylococcus aureus ATCC Smith infected CD1 neutropenic mouse at static dose of 4.21 mg/kg, sc administered every 6 hrs", "type": "functional", "conditions": "route subcutaneous", "procedure,_shortened": "as §1"}, "[11]": {"test": "AUC in CD1 neutropenic mouse with bacterial infection in thigh at 10 mg/kg, sc", "conditions": "plasma"}, "Streptococcus pneumoniae [12]": {"tested_on": "Streptococcus pneumoniae", "test": "Antimicrobial activity against Streptococcus pneumoniae CDC 1293 by broth dilution method", "type": "functional", "procedure,_shortened": "as §3"}, "[13]": {"test": "T>MIC in Enterobacter cloacae 2249 infected CD1 neutropenic mouse at static dose of 22.2 mg/kg, sc administered every 3 hrs", "type": "functional", "conditions": "route subcutaneous", "procedure,_shortened": "as §1"}, "Streptococcus pneumoniae [14]": {"tested_on": "Streptococcus pneumoniae", "test": "Antimicrobial activity against Streptococcus pneumoniae ATCC 10813 by broth dilution method", "type": "functional", "procedure,_shortened": "as §3"}, "[15]": {"test": "T>MIC in Pseudomonas aeruginosa ATCC 27853 infected CD1 neutropenic mouse at static dose of 25.2 mg/kg, sc administered every 3 hrs", "type": "functional", "conditions": "route subcutaneous", "procedure,_shortened": "as §1"}, "Staphylococcus aureus [16]": {"tested_on": "Staphylococcus aureus", "test": "Antimicrobial activity against Staphylococcus aureus ATCC Smith by broth dilution method", "type": "functional", "procedure,_shortened": "as §2"}, "[17]": {"test": "T>MIC in Streptococcus pneumoniae ATCC 10813 infected CD1 neutropenic mouse at static dose of 0.180 mg/kg, sc administered every 6 hrs", "type": "functional", "conditions": "dose 0.18 mg/kg; route subcutaneous", "procedure,_shortened": "as §1"}, "[18]": {"test": "T>MIC in Klebsiella pneumoniae infected CD1 neutropenic mouse at static dose of 6.61 mg/kg, sc administered every 6 hrs", "type": "functional", "conditions": "route subcutaneous", "procedure,_shortened": "as §1"}, "[19]": {"test": "T>MIC in Enterobacter cloacae 4567 infected CD1 neutropenic mouse at 2-log kill dose of 4.67 mg/kg, sc administered every 3 hrs", "type": "functional", "conditions": "route subcutaneous"}, "[20]": {"test": "T>MIC in methicillin-resistant Staphylococcus aureus WIS-1 infected CD1 neutropenic mouse at 2-log kill dose of 53.9 mg/kg, sc administered every 6 hrs", "type": "functional", "conditions": "route subcutaneous"}, "[21]": {"test": "T>MIC in Streptococcus pneumoniae CDC 1293 infected CD1 neutropenic mouse at 2-log kill dose of 3.55 mg/kg, sc administered every 6 hrs", "type": "functional", "conditions": "route subcutaneous"}, "[22]": {"test": "T>MIC in Streptococcus pneumoniae CDC-145 infected CD1 neutropenic mouse at static dose of 0.956 mg/kg, sc administered every 6 hrs", "type": "functional", "conditions": "route subcutaneous", "procedure,_shortened": "as §1"}, "[23]": {"test": "T>MIC in Streptococcus pneumoniae CDC 673 infected CD1 neutropenic mouse at 2-log kill dose of 29 mg/kg, sc administered every 6 hrs", "type": "functional", "conditions": "route subcutaneous"}, "[24]": {"test": "T>MIC in Staphylococcus aureus ATCC 22923 infected CD1 neutropenic mouse at static dose of 2.03 mg/kg, sc administered every 6 hrs", "type": "functional", "conditions": "route subcutaneous", "procedure,_shortened": "as §1"}, "[25]": {"test": "Half life in CD1 neutropenic mouse with bacterial infection in thigh at 160 mg/kg, sc", "type": "ADME, organism-based", "design": "dose 160 mg/kg, route subcutaneous", "conditions": "in vivo", "procedure,_shortened": "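Neutropenic thigh-infected mice (cyclophosphamide i.p. 150 mg/kg day −4, 100 mg/kg day −1) given single s.c. ceftobiprole medocaril doses; two groups of three mice per dose bled retro-orbitally at 0.5–6 h, each animal 3–4 times. Total serum drug measured by agar diffusion bioassay with E. coli NIH-J (linear 0.25–256 μg/ml). Cmax, t1/2 and AUC from one-compartment model.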"}, "Staphylococcus aureus [26]": {"tested_on": "Staphylococcus aureus", "test": "Antimicrobial activity against Staphylococcus aureus ATCC 29213 by broth dilution method", "type": "functional", "procedure,_shortened": "as §2"}, "[27]": {"test": "T>MIC in Streptococcus pneumoniae CDC 1329 infected CD1 neutropenic mouse at static dose of 2.93 mg/kg, sc administered every 6 hrs", "type": "functional", "conditions": "route subcutaneous", "procedure,_shortened": "as §1"}, "[28]": {"test": "T>MIC in methicillin-resistant Staphylococcus aureus 22115 infected CD1 neutropenic mouse at 2-log kill dose of 34.4 mg/kg, sc administered every 6 hrs", "type": "functional", "conditions": "route subcutaneous"}, "Streptococcus pneumoniae [29]": {"tested_on": "Streptococcus pneumoniae", "test": "Antimicrobial activity against Streptococcus pneumoniae CDC 145 by broth dilution method", "type": "functional", "procedure,_shortened": "as §3"}, "[30]": {"test": "T>MIC in Staphylococcus aureus ATCC Smith infected CD1 neutropenic mouse at 2-log kill dose of 9.60 mg/kg, sc administered every 6 hrs", "type": "functional", "conditions": "dose 9.6 mg/kg; route subcutaneous"}, "[31]": {"test": "Half life in CD1 neutropenic mouse with bacterial infection in thigh at 10 mg/kg, sc", "conditions": "in vivo"}, "Staphylococcus aureus [32]": {"tested_on": "Staphylococcus aureus", "test": "Antimicrobial activity against methicillin-resistant Staphylococcus aureus 11888 by broth dilution method", "type": "functional", "procedure,_shortened": "as §2"}, "Pseudomonas aeruginosa": {"tested_on": "Pseudomonas aeruginosa", "test": "Antimicrobial activity against Pseudomonas aeruginosa ATCC 27853 by broth dilution method", "type": "functional", "procedure,_shortened": "as §2"}}}
{"compound": "Nc1nc(/C(=N/O)C(=O)N[C@@H]2C(=O)N3C(C(=O)O)=C(/C=C4\\CCN([C@@H]5CCNC5)C4=O)CS[C@H]23)ns1", "note": "[CEFTOBIPROLE]", "values": [{"measurement": "fT>MIC", "setting": "[1]", "result": 21.3, "unit": "%"}, {"measurement": "fT>MIC", "setting": "[2]", "result": 26.5, "unit": "%"}, {"measurement": "MIC", "setting": "Streptococcus pneumoniae [3]", "result": 0.015, "unit": "µg/mL"}, {"measurement": "MIC", "setting": "Streptococcus pneumoniae [4]", "result": 0.25, "unit": "µg/mL"}, {"measurement": "MIC", "setting": "Staphylococcus aureus [5]", "result": 0.5, "unit": "µg/mL"}, {"measurement": "fT>MIC", "setting": "[6]", "result": 25, "unit": "%"}, {"measurement": "fT>MIC", "setting": "[7]", "result": 31.6, "unit": "%"}, {"measurement": "fT>MIC", "setting": "[8]", "result": 31.8, "unit": "%"}, {"measurement": "fT>MIC", "setting": "[9]", "result": 27.4, "unit": "%"}, {"measurement": "fT>MIC", "setting": "[10]", "result": 19.6, "unit": "%"}, {"measurement": "AUC at 10 mg/kg", "setting": "[11]", "result": 5850, "unit": "ng·h/mL"}, {"measurement": "MIC", "setting": "Streptococcus pneumoniae [12]", "result": 0.5, "unit": "µg/mL"}, {"measurement": "fT>MIC", "setting": "[13]", "result": 44.6, "unit": "%"}, {"measurement": "MIC", "setting": "Streptococcus pneumoniae [14]", "result": 0.03, "unit": "µg/mL"}, {"measurement": "fT>MIC", "setting": "[15]", "result": 46.7, "unit": "%"}, {"measurement": "MIC", "setting": "Staphylococcus aureus [16]", "result": 0.5, "unit": "µg/mL"}, {"measurement": "fT>MIC", "setting": "[17]", "result": 19.4, "unit": "%"}, {"measurement": "fT>MIC", "setting": "[18]", "result": 41.2, "unit": "%"}, {"measurement": "fT>MIC", "setting": "[19]", "result": 40.9, "unit": "%"}, {"measurement": "fT>MIC", "setting": "[20]", "result": 39.1, "unit": "%"}, {"measurement": "fT>MIC", "setting": "[21]", "result": 18.4, "unit": "%"}, {"measurement": "fT>MIC", "setting": "[22]", "result": 15.2, "unit": "%"}, {"measurement": "fT>MIC", "setting": "[23]", "result": 29.7, "unit": "%"}, {"measurement": "fT>MIC", "setting": "[24]", "result": 14.1, "unit": "%"}, {"measurement": "half-life", "setting": "[25]", "result": 31.7, "unit": "min"}, {"measurement": "MIC", "setting": "Staphylococcus aureus [26]", "result": 0.5, "unit": "µg/mL"}, {"measurement": "fT>MIC", "setting": "[27]", "result": 22.2, "unit": "%"}, {"measurement": "fT>MIC", "setting": "[28]", "result": 29.6, "unit": "%"}, {"measurement": "MIC", "setting": "Streptococcus pneumoniae [29]", "result": 0.25, "unit": "µg/mL"}, {"measurement": "fT>MIC", "setting": "[30]", "result": 25.9, "unit": "%"}, {"measurement": "half-life", "setting": "[31]", "result": 19, "unit": "min"}, {"measurement": "MIC", "setting": "Staphylococcus aureus [32]", "result": 2, "unit": "µg/mL"}, {"measurement": "MIC", "setting": "Pseudomonas aeruginosa", "result": 2, "unit": "µg/mL"}]}
